Data on 19 compounds can be found in ChEMBL document CHEMBL3600340, “Design and synthesis of new barbituric- and thiobarbituric acid derivatives as potent urease inhibitors: Structure activity relationship and molecular modeling studies” (Bioorg Med Chem, 2015).

Urease, sequence (P07374 whole entry): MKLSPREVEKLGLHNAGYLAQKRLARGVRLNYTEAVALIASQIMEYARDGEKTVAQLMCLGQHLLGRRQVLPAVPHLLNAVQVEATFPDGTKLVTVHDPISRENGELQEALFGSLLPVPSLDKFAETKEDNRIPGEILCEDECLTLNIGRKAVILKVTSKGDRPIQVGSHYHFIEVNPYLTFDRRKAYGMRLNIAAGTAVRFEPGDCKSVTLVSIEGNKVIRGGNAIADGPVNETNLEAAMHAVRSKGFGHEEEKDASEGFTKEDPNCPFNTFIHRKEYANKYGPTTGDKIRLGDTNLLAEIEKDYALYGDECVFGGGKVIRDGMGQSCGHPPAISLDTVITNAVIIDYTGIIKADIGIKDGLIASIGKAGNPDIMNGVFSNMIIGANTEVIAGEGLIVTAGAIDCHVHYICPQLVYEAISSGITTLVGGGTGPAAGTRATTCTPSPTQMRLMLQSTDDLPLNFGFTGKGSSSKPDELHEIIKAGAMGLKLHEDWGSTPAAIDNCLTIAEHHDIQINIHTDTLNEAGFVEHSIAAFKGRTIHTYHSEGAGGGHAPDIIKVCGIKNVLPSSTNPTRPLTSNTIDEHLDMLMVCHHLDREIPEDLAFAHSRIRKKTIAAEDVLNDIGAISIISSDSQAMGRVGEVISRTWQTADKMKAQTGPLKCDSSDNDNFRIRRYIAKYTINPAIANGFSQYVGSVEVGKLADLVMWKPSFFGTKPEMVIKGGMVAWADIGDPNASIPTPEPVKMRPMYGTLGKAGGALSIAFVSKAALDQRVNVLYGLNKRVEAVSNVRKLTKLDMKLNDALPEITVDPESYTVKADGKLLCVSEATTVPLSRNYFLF

The assay addresses Urease (Canavalia ensiformis, UniProt P07374). The experiment in a line: Inhibition of jack bean Urease assessed as ammonia production after 15 mins by indophenol method. The procedure, abridged:
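Jack bean urease preincubated with test compound (0.5 mM, concentration as printed) in buffer containing 100 mM urea at 30 °C for 15 min, pH 6.8. Ammonia quantified by indophenol method (phenol/nitroprusside plus alkaline hypochlorite). Absorbance read at 630 nm after 50 min.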
Turning to `O=C1NC(=O)C(=CNc2ccc(C(=O)O)c(O)c2)C(=O)N1`, the IC50 came out at 88.3 µM.
For `O=C1NC(=O)C(=CNc2ccc([N+](=O)[O-])c(C(=O)O)c2)C(=O)N1`, the IC50 is 25.8 µM.
With `O=C1NC(=S)NC(=O)C1=CNc1ccccc1C(=O)O` the figure was 13 µM; with `O=C1NC(=S)NC(=O)C1=CNc1cccc(C(=O)O)c1`, 21.8 µM; with `O=C1NC(=S)NC(=O)C1=CNc1ccc(C(=O)O)cc1`, 8.93 µM.
As for `O=C1NC(=S)NC(=O)C1=CNc1ccc(C(=O)O)c(O)c1`, the IC50 amounted to 32.3 µM.
The same measure for `O=C1NC(=S)NC(=O)C1=CNc1cc([N+](=O)[O-])ccc1C(=O)O`: 8.53 µM.
With `O=C1NC(=S)NC(=O)C1=CNc1cc(C(=O)O)ccc1O` the figure was 18.9 µM.
The same measure for `O=C1NC(=S)NC(=O)C1=CNc1ccc([N+](=O)[O-])c(C(=O)O)c1`: 39.8 µM; for `O=C1NC(=S)NC(=O)C1=CNc1cc(C(=O)O)ccc1Cl`: 26.7 µM.
As to `O=C1NC(=O)C(=CNc2ccccc2S)C(=O)N1`, the IC50 turned out to be 52.6 µM.
Regarding `O=C1NC(=S)NC(=O)C1=CNc1ccccc1C(F)(F)F`, the IC50 came to 65.3 µM.
The same measure for `O=C1NC(=S)NC(=O)C1=CNc1cccc(C(F)(F)F)c1`: 24.6 µM; for `O=C1NC(=S)NC(=O)C1=CNc1ccc(C(F)(F)F)cc1`: 136 µM.
The same measure for `O=C1NC(=S)NC(=O)C1=CNc1cc([N+](=O)[O-])ccc1C(F)(F)F`: 28.7 µM.
The same measure for `O=C1NC(=S)NC(=O)C1=CNc1cc(Cl)cc(Cl)c1`: 89.2 µM.
`O=C1NC(=S)NC(=O)C1=CNc1ccc(I)cc1`: the IC50 stood at 41.3 µM.
With `O=C1NC(=S)NC(=O)C1=CNc1ccccc1O` the figure was 19.7 µM; with `O=C1NC(=S)NC(=O)C1=CNc1ccccc1S`, 15 µM.
